Source: PubChem (Broad Institute)
Many of the other results were omitted from the sample, so hits are more common in it than they were.
E-sel inducer – induces E-selectin expression in human endothelial cells; AID 686992; 260,000 compounds, 0.37% hits; P16581; HUVEC E-selectin immunofluorescence imaging; normalized: neutral wells 0, TNF-alpha wells 100; activation, % at 7.58 µM;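 active = mean E-selectin-positive cell signal at least 10% of the positive control, reached in at least 60% of replicates, without over 20% cell loss; inconclusive = no rule given, readout overlaps actives, possibly toxicity-flagged; inactive = the rest, including those meeting only one limit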
Target sequence (P16581 whole entry, looked up): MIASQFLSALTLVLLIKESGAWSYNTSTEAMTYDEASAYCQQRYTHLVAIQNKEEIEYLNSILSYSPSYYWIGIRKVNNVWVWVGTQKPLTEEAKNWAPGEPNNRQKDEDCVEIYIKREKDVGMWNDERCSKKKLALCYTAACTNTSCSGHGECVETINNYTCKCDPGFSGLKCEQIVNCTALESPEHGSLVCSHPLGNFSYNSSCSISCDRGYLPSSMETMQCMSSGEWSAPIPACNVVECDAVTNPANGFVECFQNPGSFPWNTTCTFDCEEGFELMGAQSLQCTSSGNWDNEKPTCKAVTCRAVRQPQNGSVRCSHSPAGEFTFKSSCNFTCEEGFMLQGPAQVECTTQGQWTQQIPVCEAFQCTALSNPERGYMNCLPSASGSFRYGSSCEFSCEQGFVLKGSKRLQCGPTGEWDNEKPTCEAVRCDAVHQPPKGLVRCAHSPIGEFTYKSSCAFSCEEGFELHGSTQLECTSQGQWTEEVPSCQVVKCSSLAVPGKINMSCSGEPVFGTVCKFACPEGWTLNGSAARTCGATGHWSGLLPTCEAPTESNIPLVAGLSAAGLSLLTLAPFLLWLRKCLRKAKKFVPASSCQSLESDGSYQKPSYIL
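Read-out basis: % PE-positive cells; Test system: HUVEC primary endothelial cells; Technique: immunofluorescence imaging; Dosing: single-point compound dose.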
XiGFP reactiv – reactivates the inactive X chromosome in mouse fibroblasts; XiGFP mouse fibroblasts, % GFP-positive cells imaging, 3 d; cells co-treated with 5-aza-dC sensitizer; scaled so ellipticine positive control = 100%; activation, % at 7.58 µM; 360,000 compounds, 0.055% hits; AID 743238;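 active = mean normalized replicate activation at least 10% and every replicate at or above 10%; inconclusive = only one of the two criteria met; inactive = mean below 10% and not all replicates reach 10%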;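 also: 0% = median of on-plate neutral control wells and 100% = ellipticine 6 µM median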
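System: XiGFP fibroblasts, SV40-immortalized. Medium: DMEM plus 5-aza-dC sensitizer. Doses: single point. Timing: 3 d treatment, 15 min room-temperature fixation. Control set: ellipticine 6 µM.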
Starred values were filed as active, the others as inactive; ? = inconclusive; · = not tested or not shown.

SMILES | E-sel inducer | XiGFP reactiv
C[C@@H]1CN([C@H](C)CO)C(=O)c2cc(NC(=O)CCCCCC(=O)Nc3ccccc3N)ccc2O[C@H]1CN(C)C(=O)Nc1ccc2c(c1)OCO2 | 28* | 0
COc1ccc2c3c(n(C)c2c1)[C@@H](CO)N(Cc1ccc(Cl)cc1)CC31CN(CC2CC2)C1 | 0 | 0
C[C@H]1CN([C@@H](C)CO)C(=O)c2cc(C3=CCCC3)cnc2O[C@H]1CN(C)C(=O)Nc1ccccc1 | 0 | -1
COc1ccccc1N(C(=O)c1snc(C(N)=O)c1N)C(C(=O)NCc1ccccc1)c1ccc(C)o1 (stereo not given) | 33* | 0
C[C@H](CO)N1C[C@H](C)[C@@H](CN(C)Cc2ccc(-c3ccccc3)cc2)Oc2ccc(NC(=O)Nc3ccc4c(c3)OCO4)cc2C1=O | 11 | 0
CCOC(=O)Cn1c(=NC(=O)c2ccc([N+](=O)[O-])s2)sc2ccccc21 | 4 | 18*
C[C@@H]1CN([C@H](C)CO)C(=O)c2cccc(NC(=O)c3ccc(-c4nccs4)cc3)c2O[C@H]1CN(C)Cc1ccc(Oc2ccccc2)cc1 | 75* | -1
CC(=O)N(c1ccccc1C)C1CCCC1 | · | 0
O=C(C[C@@H]1CC[C@H]2[C@@H](COC[C@H](O)CN2Cc2cccc(Cl)c2)O1)Nc1nccs1 | 0 | 0
Cc1c(CC(=O)NCCC(=O)O)c(=O)oc2cc3occ(-c4ccccc4)c3cc12 | 40* | 0
CC(C)NC(=O)N(C)C[C@@H]1Oc2ccc(NC(=O)Cc3cn(C)c4ccccc34)cc2C(=O)N([C@H](C)CO)C[C@H]1C | 49* | 0
C[C@@H]1CN([C@@H](C)CO)C(=O)c2cc(NC(=O)Nc3ccc4c(c3)OCO4)ccc2O[C@H]1CN(C)Cc1ccc(-c2ccccc2)cc1 | 60* | 0
C/C=C/c1ccc([C@@H]2[C@@H](CO)N(C(=O)C3CCC3)C23CN(S(=O)(=O)CC)C3)cc1 | 0 | 0
CC(CN1CCCC1)OC(=O)c1ccccc1Cl (stereo not given) | · | 0
CCC(CC)NC(=O)Nc1ccc(F)c(Cl)c1 | 27* | 0
COc1ccc(OCCN2CCN(S(=O)(=O)c3ccccc3C(F)(F)F)CC2)cc1 | 139* | 0
C[C@@H]1CN([C@@H](C)CO)C(=O)c2cc(-c3cccnc3)cnc2O[C@@H]1CN(C)Cc1ccccc1 | 0 | 0
CN1C(=O)c2cc(NC(=O)C3CCOCC3)ccc2OC[C@@H]2O[C@H](CC(=O)NCc3ccc4c(c3)OCO4)CC[C@@H]21 | 0 | 0
COc1cc2c3nnc(-c4ccc(F)cc4)c-3cn(Cc3cccc(C)c3)c2cc1OC | 0 | 82*
COCCCn1c(=O)/c(=C\c2ccc(OC(F)F)c(OC)c2)s/c1=C(/C#N)C(N)=O | -2 | 0
O=C(C1CCC1)N1CC[C@@H]2[C@@H](CO)Nc3ccc(C#Cc4ccc(F)cc4)cc3[C@@H]21 | 38* | 0
CC(C)Oc1cc(O)c2c(=O)c(-c3ccc(O)cc3)coc2c1 | 114* | 0
CCCC#Cc1ccc2c(c1)O[C@H](CN(C)C(=O)CN(C)C)[C@@H](C)CN([C@H](C)CO)S2(=O)=O | 1 | 1
Cc1noc(C)c1NC(=O)Nc1ccc2c(c1)CC(=O)N([C@@H](C)CO)C[C@@H](C)[C@@H](CN(C)S(=O)(=O)c1ccccc1)O2 | -4 | 0
Cc1ccc(S(=O)(=O)NC(Cc2ccccc2)C(=O)O)cc1C (stereo not given) | 59* | 0
SMILES | E-sel inducer | XiGFP reactiv
C[C@H](CO)N1C[C@H](C)[C@@H](CN(C)S(=O)(=O)c2ccc(Cl)cc2)Oc2ccc(NC(=O)NC3CCCCC3)cc2C1=O | 13 | 0
CCC(=O)N(C)C[C@H]1Oc2ncc(Br)cc2C(=O)N([C@@H](C)CO)C[C@@H]1C | 73* | -1
C[C@@H]1CN(C)C(=O)c2cccnc2O[C@H]1CN(C)S(C)(=O)=O | · | 0
COc1ccc2c3c(n(C)c2c1)[C@@H](CO)NCC31CN(S(=O)(=O)c2cccc(F)c2)C1 | · | 0
COc1cccc(Cn2nc3c4cc(F)ccc4n(Cc4ccc(F)cc4)cc-3c2=O)c1 | 0 | 0
CCOc1ccccc1N1CCN(C(=O)CC(C)(C)C)CC1 | 4 | 0
CO[C@H]1CN(C)C(=O)c2ccc(NS(=O)(=O)c3ccc(Cl)cc3)cc2OC[C@@H](C)NC[C@H]1C | 2 | 0
O=C(C1CCCCC1)N1CC[C@@H]2[C@H]1c1cc(C#Cc3ccc(F)cc3)ccc1N[C@@H]2CO | 0 | 0
CO[C@H]1CN(C)C(=O)c2cc(NC(=O)Nc3ccc(Cl)cc3)ccc2OC[C@H](C)NC[C@@H]1C | 0 | 0
CCC(=O)N1CC[C@H]2[C@H](CO)Nc3ccc(C#Cc4cccc(OC)c4)cc3[C@H]21 | · | 0
CCC(C)c1nc2ccsc2c(N2CCOC2=O)c1-c1ccccc1 (stereo not given) | 0 | 19*
C[C@@H]1CN([C@H](C)CO)C(=O)c2cc(NC(=O)c3ccncc3)ccc2O[C@@H]1CN(C)C(=O)Nc1ccc2c(c1)OCO2 | 40* | 0
COc1ccc2c3c([nH]c2c1)[C@H](CO)N(C(=O)CN(C)C)CC31CCN(CC2CCCC2)CC1 | 0 | 0
O=C(CSc1ncccn1)NC1CCCC1 | 0 | 0
C[C@H]1CN(C)C(=O)Cc2ccccc2O[C@H]1CN(C)S(C)(=O)=O | · | 0
C[C@H]1CN([C@@H](C)CO)C(=O)c2cc(NS(=O)(=O)c3ccc(F)cc3)ccc2O[C@@H]1CN(C)C(=O)Nc1cccc2ccccc12 | 0 | 0
CC(=O)N(C)C[C@H]1Oc2ccc(N)cc2C(=O)N(C)C[C@H]1C | · | 0
COC(=O)c1noc(C)c1-c1ccnn1C(=O)c1ccc(C)cc1 | 29* | 0
CC(CN1CCCCC1)OC(=O)c1ccco1 (stereo not given) | 39* | 0
COc1ccc2c3c([nH]c2c1)[C@@H](CO)N(C(=O)C1CCCC1)CC31CN(Cc2cccc(F)c2)C1 | 0 | 0
C[C@H]1CN([C@@H](C)CO)S(=O)(=O)c2ccc(C#CC(C)(C)O)cc2O[C@@H]1CN(C)C(=O)C1CC1 | 1 | 0
CC(=O)c1ccc(N2CCN(c3ncccn3)CC2)c([N+](=O)[O-])c1 | 0 | 0
CC(=O)N1C2CN(CC(F)(F)F)CC1C2c1ccc(Br)cc1 (stereo not given) | · | 0
C[C@@H]1CN(C)C(=O)c2cccc(N)c2O[C@@H]1CN(C)C(=O)OC(C)(C)C | · | 0
COc1ccc(C[C@H]2CCc3cnnn3COC[C@@H](Cc3ccccc3)NC2=O)cc1 | 0 | 0
SMILES | E-sel inducer | XiGFP reactiv
Cc1ccc(CNc2ncnc3cc(Cl)ccc23)cc1 | 0 | 0
COCC(=O)Nc1ccc2c(c1)OC[C@H](C)N(CCc1ccccc1)C[C@H](C)[C@@H](OC)CN(C)C2=O | · | 0
Cc1cc(F)ccc1S(=O)(=O)N1CCCCC1CCNC(=O)C(=O)NCc1ccccn1 (stereo not given) | 75* | 0
C[C@H]1CN([C@@H](C)CO)C(=O)c2cc(NC(=O)Nc3ccc4c(c3)OCO4)ccc2O[C@H]1CN(C)C | -8 | -1
Cc1noc(C)c1S(=O)(=O)Nc1ccc2c(c1)C(=O)N([C@H](C)CO)C[C@@H](C)[C@H](CN(C)Cc1ccc3c(c1)OCO3)O2 | 26* | 1
C[C@@H]1CN([C@@H](C)CO)S(=O)(=O)c2ccc(-c3ccc(F)cc3)cc2O[C@@H]1CN(C)C(=O)Nc1ccc(F)cc1 | 0 | 0
Nc1[nH]c2cc([N+](=O)[O-])ccc2c1-c1ccccn1 | · | 100*
